# Assay results: ChEMBL document CHEMBL1135686, “Binding model for nonpeptide antagonists of alpha(v)beta(3) integrin” (J Med Chem, 2002)
# Target: Integrin alpha-V/beta-3 (Homo sapiens, UniProt P05106+P06756)
# Experiment: Inhibition of Vitronectin receptor, integrin alphaV-beta3 expressed in HEK 293 cells
# Format: cell-based, HEK293
# Summary of the method: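 Human recombinant αvβ3 was purified from HEK 293 cells overexpressing it, following a placental αvβ3 purification method, and captured on lyophilized wheat germ agglutinin SPA beads. Values are reported as IC50.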
# Sequence of Integrin alpha-V/beta-3 (P05106 27-788 limits assumed): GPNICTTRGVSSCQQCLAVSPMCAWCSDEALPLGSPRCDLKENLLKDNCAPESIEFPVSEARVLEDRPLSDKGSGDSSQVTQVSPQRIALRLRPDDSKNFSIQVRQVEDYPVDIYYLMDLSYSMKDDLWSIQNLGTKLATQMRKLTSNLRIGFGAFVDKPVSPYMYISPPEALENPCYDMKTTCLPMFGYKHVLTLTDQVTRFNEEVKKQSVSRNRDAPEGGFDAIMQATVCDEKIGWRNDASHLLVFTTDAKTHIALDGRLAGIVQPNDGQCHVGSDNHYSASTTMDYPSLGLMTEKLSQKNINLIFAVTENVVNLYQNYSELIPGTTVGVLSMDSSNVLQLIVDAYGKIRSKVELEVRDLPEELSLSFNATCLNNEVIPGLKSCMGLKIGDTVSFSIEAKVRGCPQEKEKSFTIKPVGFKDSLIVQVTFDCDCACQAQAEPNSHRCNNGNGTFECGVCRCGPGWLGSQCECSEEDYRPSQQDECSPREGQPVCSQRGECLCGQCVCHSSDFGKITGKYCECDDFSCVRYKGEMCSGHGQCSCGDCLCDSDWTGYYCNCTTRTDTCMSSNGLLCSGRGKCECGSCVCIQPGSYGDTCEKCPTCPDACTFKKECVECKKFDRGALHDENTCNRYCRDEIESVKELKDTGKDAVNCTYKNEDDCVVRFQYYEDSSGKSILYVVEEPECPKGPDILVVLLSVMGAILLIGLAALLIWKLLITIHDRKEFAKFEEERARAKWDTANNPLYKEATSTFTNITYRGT
# Sequence of Integrin alpha-V/beta-3 (P06756 31-889 limits assumed): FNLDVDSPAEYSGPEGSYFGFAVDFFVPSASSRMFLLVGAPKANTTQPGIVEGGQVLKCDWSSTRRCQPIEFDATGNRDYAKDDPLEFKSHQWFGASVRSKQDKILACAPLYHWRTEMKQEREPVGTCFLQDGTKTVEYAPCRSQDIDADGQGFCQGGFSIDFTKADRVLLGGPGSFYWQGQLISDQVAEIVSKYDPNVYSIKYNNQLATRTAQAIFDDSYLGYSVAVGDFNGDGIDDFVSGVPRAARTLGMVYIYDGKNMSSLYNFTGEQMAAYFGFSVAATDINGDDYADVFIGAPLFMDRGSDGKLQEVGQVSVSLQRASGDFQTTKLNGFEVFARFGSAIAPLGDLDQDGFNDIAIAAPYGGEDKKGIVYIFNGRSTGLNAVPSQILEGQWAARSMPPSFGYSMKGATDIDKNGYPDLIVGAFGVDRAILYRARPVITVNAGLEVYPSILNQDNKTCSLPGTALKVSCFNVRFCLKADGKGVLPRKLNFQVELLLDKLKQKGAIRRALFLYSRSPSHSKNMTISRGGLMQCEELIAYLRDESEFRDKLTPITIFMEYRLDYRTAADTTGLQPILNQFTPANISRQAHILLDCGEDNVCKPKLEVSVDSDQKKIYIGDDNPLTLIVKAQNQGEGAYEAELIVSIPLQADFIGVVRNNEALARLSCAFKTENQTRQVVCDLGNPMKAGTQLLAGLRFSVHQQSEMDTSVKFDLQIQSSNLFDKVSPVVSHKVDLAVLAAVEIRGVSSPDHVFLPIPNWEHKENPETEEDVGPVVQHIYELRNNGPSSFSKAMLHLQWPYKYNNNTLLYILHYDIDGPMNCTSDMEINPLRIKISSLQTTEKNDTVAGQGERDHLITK
# Sequence of Integrin alpha-V/beta-3 (P06756 891-1048 limits assumed): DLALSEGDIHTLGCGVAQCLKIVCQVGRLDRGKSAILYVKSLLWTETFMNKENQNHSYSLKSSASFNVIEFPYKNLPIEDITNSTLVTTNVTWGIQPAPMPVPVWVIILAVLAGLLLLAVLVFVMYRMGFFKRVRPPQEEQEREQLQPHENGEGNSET
row,SMILES,IC50 [nM]
1,CNc1cccc(CCOc2ccc3c(c2)CN(CC(F)(F)F)C(=O)[C@H](CC(=O)O)C3)n1,0.15
2,O=C(O)C[C@H](NC(=O)CN1CCC(CCc2ccc3c(n2)NCCC3)C1=O)c1cccnc1 (stereo not given in full),0.35
3,O=C(O)C[C@H](NC(=O)CNC(=O)CCCc1ccc2c(n1)NCCC2)c1cccnc1,8.8
4,O=C(NC[C@H](NS(=O)(=O)c1ccccc1)C(=O)O)c1ccc(OCCC2CCNCC2)cc1,> 1000
5,O=C(O)C[C@H](NC(=O)CN1CCC(CCc2ccc3c(n2)NCCC3)C1=O)c1cnc2ccccc2c1 (stereo not given in full),0.04
